Series [1] is described as follows: melting temperature; fluorescence melt of hairpins on a sequencing array, two-state fit, raised by 9.35 °C to match UV melts. Conditions: sodium 0.088 M. The gist of the method: (§1)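 Bootstrapped two-state fits yielded melting temperature and folding enthalpy for library hairpins. Cy3 fluorescence, with annealed Cy3 and quencher oligos, was imaged on a sequenced MiSeq flow cell in 50 mM Na-HEPES pH 8.0, 25 mM NaCl in 2.5 °C steps up to 60 °C, and normalised to pre-quench Cy3 and to control constructs. Four replicates were combined by inverse variance, and fitted temperatures were raised by 9.35 °C to match UV melts.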

The nature of series [2]: folding enthalpy; higher = less favourable; fluorescence melt of hairpins on a sequencing array, two-state fit. Conditions: sodium 0.088 M. Put shortly:
as §1

For GGTGCGGGAAACCGCGCC ((.((((....)))).)), in series [1], the Tm came to 68.7 °C. Also, the folding enthalpy in series [2] is -31.3 kcal/mol.
For GGTGCGTCGAAAGACACC (((..(((....)))))), the Tm in series [1] turned out to be 37.1 °C. Moreover, the folding enthalpy in series [2] was -13 kcal/mol.
On the same counts, the results for GGTGCTACGAAAGTAACC (((..(((....)))))) are 29.1 °C and -13.5 kcal/mol.
With GGTGCTCGAAAGAGGACC (((.(((....))).))), the Tm in series [1] was found to be 59.7 °C. The folding enthalpy in series [2] was -47.6 kcal/mol.
Consider GGTGCTGGAAACAGCGCC ((.((((....)))).)), for which, in series [1], the Tm stood at 64.9 °C. Moreover, the folding enthalpy in series [2] is -34.3 kcal/mol.
For GGTGGACCGAAAGGTACC (((..(((....)))))), the Tm in series [1] came to 45 °C. Besides, the folding enthalpy in series [2] is -13.4 kcal/mol.
In the case of GGTGGACGAAAGTCTACC (((.(((....))).))), the Tm in series [1] was 59 °C. The folding enthalpy in series [2] is -41.5 kcal/mol.
For GGTGGAGGAAACCCCACC (((((.(....).))))), in that order: 51.1 °C and -43.6 kcal/mol.
For GGTGGAGGAAACTTCGCC ((.(.((....)).).)), in that order: 37.7 °C and -28.2 kcal/mol.
Turning to GGTGGCCCGAAAGGGACC (((..(((....)))))), the Tm in series [1] is 52.2 °C. In series [2], the folding enthalpy was -12.7 kcal/mol.
On the same counts, the results for GGTGGCCGAAAGGCACC (((.(((....)))))) are 61.8 °C and -18.5 kcal/mol.
For GGTGGCGAAAGCCCTACC ((((((....)))..))), in that order: 36.1 °C and -13.2 kcal/mol.
On the same counts, the results for GGTGGCGAAAGCCGCACC ((((((....)))..))) are 47.7 °C and -9.89 kcal/mol.
Regarding GGTGGCGGAAACGCCATC (.(((((....))))).), the Tm in series [1] was determined as 59.9 °C. The folding enthalpy in series [2] is -16.4 kcal/mol.
On to GGTGGCGGAAACGCCGTC (..((((....))))..), for which, in series [1], the Tm was found to be 45.1 °C. Besides, in series [2], the folding enthalpy is -10.1 kcal/mol.
Regarding GGTGGCTCGAAAGAGACC (((..(((....)))))), the Tm in series [1] was 42 °C. Further, the folding enthalpy in series [2] was -13.5 kcal/mol.
For GGTGGGCCGAAAGGCACC (((..(((....)))))), in that order: 50.5 °C and -10.5 kcal/mol.
GGTGGGGGAAACCCTGCC ((..(((....)))..)): the Tm in series [1] is 47.8 °C. Besides, the folding enthalpy in series [2] was -27.9 kcal/mol.
For GGTGGGGGAAACCTCGCC ((.(.((....)).).)), in that order: 45.6 °C and -30.8 kcal/mol.
On the same counts, the results for GGTGGTACGAAAGTAACC (((..(((....)))))) are 43.8 °C and -19 kcal/mol.
For GGTGGTCGAAAGACACC (((.(((....)))))), in that order: 54.8 °C and -17.5 kcal/mol.
Take GGTGGTCGAAAGACTACC (((.(((....))).))): the Tm in series [1] turned out to be 57 °C. The folding enthalpy in series [2] was -43.2 kcal/mol.
In the case of GGTGTACCGAAAGGTACC (((..(((....)))))), the Tm in series [1] worked out at 44.7 °C. In series [2], the folding enthalpy was -9.75 kcal/mol.
For GGTGTAGGAAACTGCACC ((((.((....)).)))), in that order: 52.7 °C and -44.5 kcal/mol.
On the same counts, the results for GGTGTCCGAAAGGAACC (((.(((....)))))) are 48.3 °C and -19.8 kcal/mol.
For the sequence GGTGTCGAAAGACGCACC ((((((....)))..))), the Tm in series [1] was 42.4 °C. Moreover, the folding enthalpy in series [2] is -13.6 kcal/mol.
For GGTGTCGAAAGACGTACC ((((((....)))..))), in that order: 41.9 °C and -19.3 kcal/mol.
GGTGTCGAAAGACTACC ((((((....))).))): the Tm in series [1] turned out to be 47.8 °C. The folding enthalpy in series [2] is -17.7 kcal/mol.
With GGTGTCGAAAGACTGACC ((((((....)))..))), the Tm in series [1] worked out at 40.5 °C. In addition, the folding enthalpy in series [2] is -18.4 kcal/mol.
For GGTGTCGGAAACGACGTC (..((((....))))..), in that order: 36.8 °C and -12.3 kcal/mol.
Regarding GGTGTCGGAAACGGCATC (.((.((....)).)).), the Tm in series [1] came to 44.4 °C. In series [2], the folding enthalpy was -26.1 kcal/mol.
For GGTGTGCGAAAGCAACC (((.(((....)))))), in that order: 52.1 °C and -17 kcal/mol.
On the same counts, the results for GGTGTGCGAAAGCAGACC (((.(((....))).))) are 64.4 °C and -33.9 kcal/mol.
For GGTGTGGCGAAAGCCACC (((..(((....)))))), in that order: 49 °C and -7.44 kcal/mol.
For GGTGTGGGAAACCATACC (((.(((....))).))), the Tm in series [1] is 50.8 °C. In addition, the folding enthalpy in series [2] was -33.5 kcal/mol.
Take GGTGTGGGAAACCGTACC (((..((....))..))): in series [1], the Tm amounted to 36.8 °C. Moreover, the folding enthalpy in series [2] is -24.1 kcal/mol.
On the same counts, the results for GGTGTTACGAAAGTAACC (((..(((....)))))) are 45.2 °C and -13.8 kcal/mol.

The values above are taken from the array DNA melting data of Ke et al. (doi:10.1101/2024.01.08.574731).
